The values below come from ChEMBL document CHEMBL1765057, “Pyrazolo[4,3-d]pyrimidine bioisostere of roscovitine: evaluation of a novel selective inhibitor of cyclin-dependent kinases with antiproliferative activity” (J Med Chem, 2011).

Broadly, the inhibition is the percentage by which the read-out fell short of the control. As usually defined, the IC50 is the concentration that inhibits the measured activity by half. A lower IC50 goes with inhibition by little substance.

Activity calls are given as the source filed them. The rule behind the calls is not given here.

Assay [1] deals with Glycogen synthase kinase-3 beta (Homo sapiens) (UniProt P49841). The assay is described as follows: Inhibition of human recombinant GSK3B at 10 uM.
Sequence of Glycogen synthase kinase-3 beta (Homo sapiens) (P49841 whole entry, looked up): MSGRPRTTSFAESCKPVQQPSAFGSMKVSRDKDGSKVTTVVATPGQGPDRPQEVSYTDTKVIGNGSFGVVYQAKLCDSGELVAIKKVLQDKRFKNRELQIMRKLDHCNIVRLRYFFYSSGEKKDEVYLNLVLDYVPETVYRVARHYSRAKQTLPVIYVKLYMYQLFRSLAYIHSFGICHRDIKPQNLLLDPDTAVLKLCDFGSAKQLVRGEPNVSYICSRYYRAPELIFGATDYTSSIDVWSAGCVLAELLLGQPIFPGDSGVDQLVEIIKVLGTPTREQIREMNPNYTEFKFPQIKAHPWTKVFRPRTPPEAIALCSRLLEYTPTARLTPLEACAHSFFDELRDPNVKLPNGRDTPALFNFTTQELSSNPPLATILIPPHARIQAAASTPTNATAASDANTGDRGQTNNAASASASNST
The subject of assay [2] is MCF7. The assay is described as follows: Cell cycle arrest in human MCF7 cells assessed as accumulation at sub-G1 phase after 24 hrs using propidium iodide and BrdU staining by flow cytometry. The class given is functional, cell-based. Summed up:
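Subconfluent MCF-7 cells were treated for 24 h at a range of concentrations. They were pulse-labelled with 10 μM BrdU for 30 min at 37 °C, then trypsinized and fixed in ice-cold 70% ethanol. DNA was denatured in 2 M HCl and neutralized with borate. Cells were stained with fluorescein anti-BrdU and with propidium iodide plus RNase A, then analysed by flow cytometry at 488 nm.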

For assay [3], the target named is Casein kinase I isoform alpha (Homo sapiens) (UniProt P48729). The assay is described as follows: Inhibition of human recombinant CK1 at 10 uM.
Sequence of Casein kinase I isoform alpha (Homo sapiens) (P48729 2-337 limits assumed): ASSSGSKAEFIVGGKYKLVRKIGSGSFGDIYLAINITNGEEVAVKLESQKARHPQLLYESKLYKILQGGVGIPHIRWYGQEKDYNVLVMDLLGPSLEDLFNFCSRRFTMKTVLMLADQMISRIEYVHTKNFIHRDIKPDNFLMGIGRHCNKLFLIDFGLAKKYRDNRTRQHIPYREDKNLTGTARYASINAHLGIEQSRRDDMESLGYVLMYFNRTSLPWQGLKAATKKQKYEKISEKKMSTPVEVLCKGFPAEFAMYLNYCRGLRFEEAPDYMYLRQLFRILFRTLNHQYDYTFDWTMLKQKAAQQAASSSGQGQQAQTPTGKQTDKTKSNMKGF
In assay [4] the target is Cellular tumor antigen p53 (Homo sapiens) (UniProt P04637). Put plainly: Induction of p53-dependent transcriptional activity in human ARN8 cells assessed as beta-galactosidase activity after 24 hrs by immunofluorescence assay. It counts as cell-based. Summed up:
(§1)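 ARN8 melanoma cells stably carrying the p53-responsive pRGCΔfoslacZ reporter were exposed to inhibitors for 24 h, permeabilized with 0.3% Triton X-100 for 15 min, and given MUG substrate (final 80 μM). Fluorescence was read at 355/460 nm after 1 h. Data are mean ± SD of three independent experiments.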

In the next assay the test system is HCT-116. Put plainly: Cytotoxicity against human HCT116 cells after 72 hrs by fluoroskan ascent microplate reader analysis. It counts as functional, cell-based. The following applies: HCT-116, 72 h. The essentials:
(§2)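 Cells were grown in DMEM with 10% FCS and 4 mM glutamine at 37 °C under CO2, then plated at densities suited to each line. Compounds were added as 3-fold dilutions in triplicate for 72 h.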

A further assay concerns U2OS. The assay is described as follows: Reduction of homologous recombination in human DR-U2OS-GFP cells expressing I-SceI nuclease at 5 uM after 56 hrs […] relative to control. It counts as functional.
For a further assay, the system named is BT-474. The assay is described as follows: Cytotoxicity against human BT474 cells after 72 hrs by fluoroskan ascent microplate reader analysis. It counts as functional, cell-based. As to conditions: BT-474, 72 h. Summed up:
as §2

For assay [5], the system named is RPMI-8226. The assay is described as follows: Induction of apoptosis in human RPMI8226 cells assessed as increase in caspase3 activation after 24 hrs by immunoblot analysis. The class given is functional, cell-based.
Assay [6] has as its target T1, Retinoblastoma-associated protein (Homo sapiens) (UniProt P06400).
T1 sequence (whole entry): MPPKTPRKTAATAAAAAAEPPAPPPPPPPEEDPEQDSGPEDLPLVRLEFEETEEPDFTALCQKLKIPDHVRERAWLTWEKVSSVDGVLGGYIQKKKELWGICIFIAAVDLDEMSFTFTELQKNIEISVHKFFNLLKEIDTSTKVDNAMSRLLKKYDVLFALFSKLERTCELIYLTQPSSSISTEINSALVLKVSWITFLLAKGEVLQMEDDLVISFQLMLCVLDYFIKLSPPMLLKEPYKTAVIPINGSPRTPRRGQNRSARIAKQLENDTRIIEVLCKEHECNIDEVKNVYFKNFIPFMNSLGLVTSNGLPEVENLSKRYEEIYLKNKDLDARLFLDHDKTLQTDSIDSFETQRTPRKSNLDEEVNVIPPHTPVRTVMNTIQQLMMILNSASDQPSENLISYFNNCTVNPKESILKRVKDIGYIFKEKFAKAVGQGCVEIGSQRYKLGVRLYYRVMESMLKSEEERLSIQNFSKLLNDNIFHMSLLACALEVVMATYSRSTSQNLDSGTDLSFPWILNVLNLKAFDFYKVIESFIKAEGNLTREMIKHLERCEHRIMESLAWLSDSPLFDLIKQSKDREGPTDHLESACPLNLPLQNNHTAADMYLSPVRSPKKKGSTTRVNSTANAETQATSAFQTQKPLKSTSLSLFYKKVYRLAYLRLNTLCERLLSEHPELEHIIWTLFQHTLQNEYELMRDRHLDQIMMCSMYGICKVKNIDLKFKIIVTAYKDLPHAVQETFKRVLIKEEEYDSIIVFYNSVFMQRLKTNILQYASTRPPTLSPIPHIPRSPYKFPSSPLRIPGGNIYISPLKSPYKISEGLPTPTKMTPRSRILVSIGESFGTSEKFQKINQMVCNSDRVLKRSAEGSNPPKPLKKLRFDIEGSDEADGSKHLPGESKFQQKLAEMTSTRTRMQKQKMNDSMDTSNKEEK
Put plainly: Inhibition of retinoblastoma protein in human MCF7 cells assessed as reduction of cyclin E level at 2.5 to 40 uM after 24 hrs by immunoblotting. The class given is cell-based. Summed up: (§3)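 Asynchronous, exponentially growing MCF-7 cells were exposed 24 h to a range of concentrations. Total lysates were made in Laemmli buffer, run on SDS-PAGE and blotted to nitrocellulose. Membranes were probed overnight at 4 °C with specific or phosphospecific antibodies (pRb S249/T252, S780, S795, S807/811), with tubulin as loading control and ECL detection.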

For assay [7], the target named is Cyclin-dependent kinase 1/cyclin B1 (Homo sapiens) (UniProt P06493+P14635). The following applies: at 10 µM.
Sequence of Cyclin-dependent kinase 1/cyclin B1 (Homo sapiens) (P06493 whole entry, looked up): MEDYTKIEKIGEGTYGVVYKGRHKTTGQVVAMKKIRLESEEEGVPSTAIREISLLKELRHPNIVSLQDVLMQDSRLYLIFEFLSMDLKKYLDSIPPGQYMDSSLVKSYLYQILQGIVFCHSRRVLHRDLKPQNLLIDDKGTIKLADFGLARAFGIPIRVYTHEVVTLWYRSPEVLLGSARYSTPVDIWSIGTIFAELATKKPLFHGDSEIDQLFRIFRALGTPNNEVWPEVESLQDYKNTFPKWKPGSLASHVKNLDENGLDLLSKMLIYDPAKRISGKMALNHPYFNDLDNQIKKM
Sequence of Cyclin-dependent kinase 1/cyclin B1 (Homo sapiens) (P14635 whole entry, looked up): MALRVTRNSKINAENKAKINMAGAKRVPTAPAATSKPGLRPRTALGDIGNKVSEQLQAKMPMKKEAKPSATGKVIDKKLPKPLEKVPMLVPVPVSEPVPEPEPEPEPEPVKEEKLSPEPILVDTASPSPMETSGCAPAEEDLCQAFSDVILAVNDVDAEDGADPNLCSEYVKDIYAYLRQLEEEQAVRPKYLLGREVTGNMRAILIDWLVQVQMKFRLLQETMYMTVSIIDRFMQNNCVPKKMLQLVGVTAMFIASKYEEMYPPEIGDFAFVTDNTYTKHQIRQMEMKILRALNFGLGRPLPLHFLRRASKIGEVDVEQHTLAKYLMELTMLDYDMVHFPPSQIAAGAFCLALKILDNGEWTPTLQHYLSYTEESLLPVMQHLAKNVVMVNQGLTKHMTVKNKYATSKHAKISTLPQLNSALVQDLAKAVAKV
A further assay concerns K562. The assay is described as follows: Cytotoxicity against human K562 cells after 72 hrs by fluoroskan ascent microplate reader analysis. The class given is functional, cell-based. The following applies: K562, 72 h. Summed up:
as §2

Assay [8] deals with MCF7. The assay is described as follows: Cytotoxicity against human MCF7 cells after 72 hrs by fluoroskan ascent microplate reader analysis. It counts as functional, cell-based. The following applies: MCF7, 72 h. Summed up: as §2
Assay [9] has as its system RPMI-8226. The assay is described as follows: Cell cycle arrest in human RPMI8226 cells assessed as accumulation at sub-G1 phase after 24 hrs using propidium iodide and BrdU staining by flow cytometry. The class given is functional, cell-based. Summed up: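 Asynchronously growing RPMI-8226 multiple myeloma cells were exposed for 24 h. Cells were double-stained with propidium iodide and BrdU and analysed by flow cytometry for G1, S, G2/M and BrdU-positive fractions. The subG1 population was taken as indicative of apoptosis.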
(In general: Uptake of a labelled nucleoside into DNA is a usual measure of proliferation.)

In assay [10] the target is T1, Retinoblastoma-associated protein (Homo sapiens). The assay is described as follows: Inhibition of retinoblastoma protein in human MCF7 cells assessed as reduction of cyclin A level at 2.5 to 40 uM after 24 hrs by immunoblotting. It counts as cell-based. Summed up:
as §3
(In general: A western blot detects proteins with antibodies after separation by electrophoresis.)

Assay [11] has as its target Cellular tumor antigen p53 (Homo sapiens) (UniProt P04637). The assay is described as follows: Induction of p53-dependent transcriptional activity in human ARN8 cells assessed as beta-galactosidase activity at 10 to 20 uM after 24 hrs by immunofluorescence assay. It counts as cell-based. Summed up: as §1
Assay [12] relates to RPMI-8226. Put plainly: Induction of apoptosis in human RPMI8226 cells assessed as induction of caspase7 activation at 20 uM after 24 hrs by immunoblot analysis. It counts as functional, cell-based. The following applies: in the assay text read “by fluorogenic assay” for “by immunoblot analysis”. Summed up:
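RPMI-8226 cells were treated continuously for 24 h and lysed in CHAPS extraction buffer (pH 7.4) on ice, then clarified, with protein equalized by Bradford. Lysates were incubated 1 h with 100 μM Ac-DEVD-AMC in PIPES/DTT buffer (pH 7.3), with 100 μM Ac-DEVD-CHO added for negative controls. Fluorescence was read at 355/460 nm.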

For assay [13], the system named is RPMI-8226. Put plainly: Cell cycle arrest in human RPMI8226 cells assessed as accumulation at G1 phase after 24 hrs using propidium iodide and BrdU staining by flow cytometry. It counts as functional, cell-based. The essentials: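 Subconfluent cells treated 24 h at varying concentrations, pulsed with 10 μM BrdU for 30 min at 37 °C, then trypsinized, fixed in ice-cold 70% ethanol and DNA denatured in 2 M HCl. After staining with fluorescein anti-BrdU (1:50), propidium iodide (0.1 mg/mL) and RNase A (0.5 mg/mL), cells were read by flow cytometry with a 488 nm laser.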

Sequence of Cellular tumor antigen p53 (Homo sapiens) (P04637 whole entry, looked up): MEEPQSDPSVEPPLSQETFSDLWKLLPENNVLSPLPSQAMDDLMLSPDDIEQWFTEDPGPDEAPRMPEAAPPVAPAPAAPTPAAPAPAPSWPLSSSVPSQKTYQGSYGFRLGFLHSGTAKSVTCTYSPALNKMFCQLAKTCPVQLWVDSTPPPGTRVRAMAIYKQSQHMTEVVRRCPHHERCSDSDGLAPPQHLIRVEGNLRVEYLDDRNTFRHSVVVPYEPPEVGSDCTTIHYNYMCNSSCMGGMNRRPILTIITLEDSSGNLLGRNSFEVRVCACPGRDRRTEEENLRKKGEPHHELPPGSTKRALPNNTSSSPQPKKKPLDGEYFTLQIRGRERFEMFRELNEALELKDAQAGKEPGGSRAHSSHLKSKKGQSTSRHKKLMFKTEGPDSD

In the case of `CC[C@H](CO)Nc1nc(NCc2ccccc2)c2[nH]nc(C(C)C)c2n1`, the figures for the inhibition in [1], in [3] and in assay [7] were 54%, 7% and 84%, respectively. The outcome (in the assay on MCF7 [2]; with RPMI-8226 [5]; in the assay with RPMI-8226 [9]; in assay [11]; in the assay on RPMI-8226 [12]; with RPMI-8226 [13]) was Active. Besides, the Activity result in assay [4] was “Dose-dependent effect”. For the same molecule, the IC50 was 11 µM in the assay with HCT-116, 8.5 µM with BT-474, 7.7 µM in the assay with K562 and 7.5 µM with MCF7 [8]. Also, the inhibition at 5 µM with U2OS amounted to 66%. The inhibition result in assay [6] and in [10] was “inactive” each time.
